# Screens as filed in PubChem BioAssay.
# MrgX1 agonist – agonists of human MrgX1 receptor. Q96LB2. MrgX1-HEK293 cells, Fluo-4 calcium fluorescence, agonist mode; stronger effect = higher value. B-score at 10 µM. actives 0.44% (n = 310,000);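 active = calcium response B-score plate-corrected fluorescence ratio at least 3 library SD, with starting fluorescence B-score inside 5 SD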
# Target sequence (Q96LB2 whole entry, looked up): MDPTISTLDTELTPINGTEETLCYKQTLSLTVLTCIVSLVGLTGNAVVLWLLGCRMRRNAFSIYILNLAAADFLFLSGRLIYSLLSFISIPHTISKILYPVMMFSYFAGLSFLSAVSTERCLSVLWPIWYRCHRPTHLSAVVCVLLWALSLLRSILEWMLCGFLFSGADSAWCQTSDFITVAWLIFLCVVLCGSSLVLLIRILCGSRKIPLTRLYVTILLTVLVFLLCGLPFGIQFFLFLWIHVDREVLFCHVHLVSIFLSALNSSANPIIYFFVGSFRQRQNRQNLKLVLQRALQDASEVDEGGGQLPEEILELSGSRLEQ
#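 Test system: HEK293 cells stably expressing human MrgX1 receptor; Input: fifteen thousand cells per well; Dosing: compound delivered in addition one of three; Schedule: overnight seeding, then 1 h dark dye loading; Technique: Fluo-4 NW calcium fluorescence; Measure: B-scored fluorescence response ratio; Controls: positive and negative controls per plate.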
# RGS4 block – human RGS4 inhibition; HEK293 M3R/RGS4 inducible, Fluo-4 calcium flux; stronger effect = higher value; triggered by carbachol at its EC20; B-score at 10 µM; actives 0.45% (n = 310,000);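 active = B-score, a plate-corrected calcium signal, over three deviations above library mean, with baseline fluorescence within five deviations of library mean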;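 also: RGS4 expression induced by doxycycline in cells with stable M3 receptor; B-score is computed from the integrated fluorescence ratio over baseline after carbachol; higher B-score means a larger calcium signal and so more RGS4 inhibition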
# RGS4 act – potentiators or activators of RGS4 | HEK293 M3R/inducible RGS4, carbachol calcium flux Fluo4; stronger effect = lower value | B-score at 10 µM | actives 0.92% (n = 310,000);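 active = B-score of the integrated calcium signal more than 4 SD below the library mean, with starting fluorescence not abnormally high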;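 also: negative B-score means reduced calcium response which marks RGS4 activation or potentiation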
#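 Assay system: HEK293 FlpIn-TREx cells, stable M3R, doxycycline-inducible RGS4 / Probe or stimulus: carbachol, ECmax concentration / Times: overnight RGS4 induction, 30 min dye load 37 °C, 20 min compound RT / Signal: kinetic calcium fluorescence imaging with Fluo4-AM dye, 2 µM / Measure: Agonist-evoked peak-minus-minimum fluorescence over baseline, integrated ratio, B score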
# MrgX1 PAM – human MrgX1 positive allosteric modulation, primary screen | actives 0.63% (n = 310,000) | B-score at 10 µM | Q96LB2 | AID 588675 | MrgX1-HEK293, Fluo-4 calcium flux, FDSS; stronger effect = higher value;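 active = plate-corrected calcium response at least 3 library SD above typical, normal starting fluorescence, not activating the receptor alone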;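 also: compound read alongside a low EC10 to EC30 dose of BAM8-22 agonist; peak minus trough fluorescence over baseline measured at the second addition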
# MrgX1 antag – blocks BAM8-22 activation of human MrgX1 receptor; MRGX1-HEK293 calcium flux, Fluo-4, BAM8-22 antagonism; stronger effect = lower value; actives 1.3% (n = 310,000); B-score at 10 µM; AID 588676;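 active = calcium-response B-score plate-corrected more than 3 library SD below zero, starting fluorescence within 5 deviations, no agonist response on first addition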;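 also: peak minus trough fluorescence over baseline after final BAM8-22 challenge near maximal dose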
# An asterisk follows results filed as active; i = inactive; . = not tested or not shown. In the library only some 3.5% were active in any assay of this set; here they are far more common.
SMILES,MrgX1 agonist,RGS4 block,RGS4 act,MrgX1 PAM,MrgX1 antag
COC(=O)N/N=C/c1sc(N2CCCCC2)nc1-c1cccs1,i,i,i,i,i
COCc1ccc(C(=O)N(C)CC2CCCN(CCc3ccc(OC)cc3)C2)o1 (stereo not drawn),i,i,-7.51*,i,i
C1=CN2CCC1C(c1ccccc1)C2 (stereo not drawn),i,i,-7.34*,i,i
CCOCCc1nnc(NC(=O)C2CC(=O)N(CCc3ccc(F)cc3)C2)s1 (stereo not drawn),i,i,i,i,i
COCCN=c1scc(-c2ccco2)n1/N=C/c1ccc(O)c(O)c1O,i,.,.,i,i
O=C(NNS(=O)(=O)c1ccc(F)cc1)c1cccc(O)c1,i,i,i,i,i
COc1ccc(CC(=O)Nc2cccc(/C(C)=N/NC(=O)C3(C)CC3(Br)Br)c2)cc1 (stereo not drawn),i,i,-9.35*,i,i
O=[N+]([O-])c1cc([N+](=O)[O-])c2cc3ccccc3nc2c1,27.7*,14.2*,i,i,i
CCNC(=S)N/N=C(\C)c1ccc2c(c1)OCCO2,i,i,i,i,-6.49*
CC(C)(C)c1ccc(OCCCC(=O)Nc2ccc(S(N)(=O)=O)cc2)cc1,i,i,i,i,i
COCCn1c(-c2ccc(-c3ccc([N+](=O)[O-])cc3Br)o2)nc2c1c(=O)[nH]c(=O)n2CC(C)C,i,i,i,i,-6.22*
CC(Oc1ccc(Cl)cc1Cl)c1nc(-c2ccc(NC(=O)c3ccco3)cc2)no1 (stereo not drawn),i,i,i,i,-4.97*
CN(C(=O)COC(=O)c1ccccc1Nc1ccccc1)c1c(N)n(Cc2ccccc2)c(=O)[nH]c1=O,i,i,i,i,-7*
COc1ccccc1C(=O)NNC(=S)NC(=O)c1ccco1,50.2*,i,i,i,i
COc1ccc(N2C(=O)[C@H]3[C@@H](C2=O)C2c4ccccc4C=NN2[C@H]3C(=O)C(C)(C)C)cc1 (stereo partly drawn),i,i,i,i,i
COc1cccc(CC(NC(C)=O)C(=O)NC2CCN(S(=O)(=O)c3ccc(NC(C)=O)cc3)CC2)c1OC (stereo not drawn),i,i,i,i,i
C=CCN1C(=O)c2ccccc2NC1c1cc(Br)cs1 (stereo not drawn),i,i,i,i,i
COc1ccc(F)cc1S(=O)(=O)NC1CCCC1,i,i,i,i,i
O=C1C2C3C=CC(C3)C2C(=O)N1/N=C/c1cn(Cc2ccc(F)cc2)c2ccccc12 (stereo not drawn),i,i,-8.01*,i,i
O=C(O)c1ccccc1SCC(=O)N1c2ccccc2Sc2ccccc21,i,i,i,i,i
CC(C)(C)c1ccc(C(=O)NC(=S)NNC(=O)c2cccs2)cc1,46.6*,i,i,i,i
CC(=O)c1ccc(-c2ccc(/C=C(/Sc3n[nH]c(C)n3)C(=O)O)o2)cc1,i,i,i,i,-4.77*
COc1ccc([N+](=O)[O-])cc1N(CC(O)CN1C(=O)NC(C)(C)C1=O)S(=O)(=O)c1ccccc1 (stereo not drawn),i,i,i,i,i
Cc1ccccc1OCC(=O)Nc1ccc(N2CCN(C)CC2)c(Cl)c1,i,i,-7.91*,i,i
COc1cc(C(=O)Nc2cnc(NC(=O)C(C)C)cc2C)cc(OC)c1OC,i,i,i,i,-5.68*
SMILES,MrgX1 agonist,RGS4 block,RGS4 act,MrgX1 PAM,MrgX1 antag
COc1cc(=O)[nH]c(SC(C)C(=O)Nc2cc(C)on2)n1 (stereo not drawn),i,i,i,i,i
CCN(CC)c1ccc(C=C2C(=O)OC(C)(C(C)(C)C)OC2=O)cc1 (stereo not drawn),56*,i,i,i,i
C[C@H](NC(=O)C1CC(=O)N(c2ccc3c(c2)OCCO3)C1)C(=O)N1CCCCC1 (stereo partly drawn),i,i,i,i,i
O=C(NC(=S)NCCCN1CCOCC1)c1ccc([N+](=O)[O-])cc1,i,i,i,i,i
O=c1oc2ccccc2cc1-c1nc2c(s1)CCc1ccccc1-2,i,i,i,i,-6.78*
O=C(Nc1ccccc1C(=O)O)/C(=C/c1ccc([N+](=O)[O-])cc1)NC(=O)c1ccc(Br)o1,i,i,i,i,i
